Experimental data as given in ChEMBL document CHEMBL3600383, “A new polyoxygenated cyclohexene and a new megastigmane glycoside from Uvaria grandiflora” (Bioorg Med Chem Lett, 2015).

How the values were obtained:
Format in all cases: functional, cell-based
[1] = system: SW480; assay: Cytotoxic activity against human SW480 cells assessed as inhibition of cell growth incubated for 48 hrs by SRB method; conditions: SW480, 48 h
Summary of the method: (§1)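 Sulforhodamine B growth-inhibition assay run as part of a panel of nine human cancer cell lines. Potency is reported as IC50 in µM.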

[2] = system: HL-60; assay: Cytotoxic activity against human HL60 cells assessed as inhibition of cell growth incubated for 48 hrs by SRB method; conditions: HL-60, 48 h; summary of the method: as §1
[3] = system: KB; assay: Cytotoxic activity against human KB cells assessed as inhibition of cell growth incubated for 48 hrs by SRB method; summary of the method: as §1
[4] = system: MDA-MB-231; assay: Cytotoxic activity against human MDA-MB-231 cells assessed as inhibition of cell growth incubated for 48 hrs by SRB method; conditions: MDA-MB-231, 48 h; summary of the method: as §1
[5] = system: SK-MEL-2; assay: Cytotoxic activity against human SK-MEL-2 cells assessed as inhibition of cell growth incubated for 48 hrs by SRB method; conditions: SK-MEL-2, 48 h
Summary of the method: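 Sulforhodamine B growth-inhibition assay, run in parallel across a panel of nine human cancer cell lines. Potency is reported as IC50 in µM.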

[6] = Cytotoxic activity against human MKN7 cells assessed as inhibition of cell growth incubated for 48 hrs by SRB method; conditions: MKN-7, 48 h; summary of the method: as §1
[7] = system: LNCaP; assay: Cytotoxic activity against human LNCAP cells assessed as inhibition of cell growth incubated for 48 hrs by SRB method; summary of the method: as §1
[8] = system: HepG2; assay: Cytotoxic activity against human HepG2 cells assessed as inhibition of cell growth incubated for 48 hrs by SRB method; conditions: HepG2, 48 h; summary of the method: as §1
[9] = system: Lu1; assay: Cytotoxic activity against human Lu1 cells assessed as inhibition of cell growth incubated for 48 hrs by SRB method; conditions: Lu1, 48 h; summary of the method: as §1

Row | Structure (SMILES) | IC50 [1] [µM] | IC50 [2] [µM] | IC50 [3] [µM] | IC50 [4] [µM] | IC50 [5] [µM] | IC50 [6] [µM] | IC50 [7] [µM] | IC50 [8] [µM] | IC50 [9] [µM]
1 | O=C(OC[C@@]1(O)C(=O)C=C[C@@H](O)[C@@H]1O)c1ccccc1 | 11.3 | 6.22 | 13.3 | 64.1 | 3.63 | 8.63 | 45.4 | 13.1 | 4.68
2 | C[C@@H]1O[C@@H](O[C@H]2[C@H](O[C@H]3CO[C@@H](O[C@H]4CC[C@]5(C)[C@H]6CC[C@]78OC[C@@]9(CC[C@](C)(C=O)C[C@H]97)[C@H](O)C[C@@]8(C)[C@]6(C)CC[C@H]5C4(C)C)[C@H](O[C@@H]4O[C@H](CO)[C@@H](O)[C@H](O)[C@H]4O)[C@H]3O)O[C@H](CO)[C@@H](O)[C@@H]2O)[C@H](O)[C@H](O)[C@H]1O [ARDISIACRISPIN B] | 1.24 | 22.6 | 1.6 | 11.8 |  | 1.27 | 9.7 | 1.53 | 1.41
3 | Cc1c2ccncc2c(C)c2c1[nH]c1ccccc12 [ELLIPTECINE] | 3.17 | 2.93 | 3.98 | 3.21 | 1.14 | 3.82 | 3.21 | 3.5 | 2.72
